A selection: hits, their analogues and other compounds. The true share with any hit is near 2.2%.
rRNA inh HTS: selective bacterial rRNA inhibition in E. coli; E. coli WT GFP vs humanized-ribosome RFP mutants, fluorescence, 24 h; active compounds read low; DMSO median 0, no signal -100; GFP signal change (wild-type ribosome), % (no concentration beside the values); hit rate 1.6% among 350,000;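 active = significant combined selectivity score with lowered wild-type GFP, culture density cut under 30%, mutant RFP and density less affected; inactive = any of these conditions unmet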
Env fusion inh: HIV envelope-mediated fusion inhibition; HeLa-JRFL Env/CEM21 cell fusion, luciferase; inhibition, % at 12.3 µM; hit rate 1.1% among 360,000;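 active = mean replicate inhibition score of at least 50 and every replicate individually at or above 50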;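 note: 0% = plate neutral controls and 100% = maraviroc near 300 nM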
FN deposit inh: fibronectin deposition inhibition; AH1F fibroblasts, Alexa488-fibronectin deposition fluorescence, overnight; inhibition, % at 12.6 µM; hit rate 0.086% among 350,000; AID 743247;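 active = mean inhibition across replicates of 30% or more, regardless of how many single replicates reach that level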;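 note: positive control wells lacked labelled fibronectin entirely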
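Material – AH1F fibroblast monolayer, labelled fibronectin deposition · Reagent – labelled fibronectin 24 nM · Timing – 1 h adhesion, overnight exposure · Measured by – fluorescence at 485 nm excitation, 525 nm emission · Read-out – inhibition of fibronectin deposition signal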
PvdQ acylase: P. aeruginosa PvdQ acylase inhibition. inhibition, % at 10 µM. purified PvdQ acylase, fluorescence plate reader. hit rate 0.063% among 340,000; in the data active = inhibition above about 30%, passing the limit was not always enough;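 note: 0% = vehicle neutral wells and 100% = reference inhibitor wells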
PDI turbidity: PDI (human) enzyme inhibition | inhibition, % at 10 µM | P07237 | PDI insulin aggregation turbidity, A650, 90 min | AID 588391 | hit rate 0.052% among 350,000;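 active = mean inhibition across replicates of 30% or more, whatever share of single replicates reach that level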
ERp5 inh: ERp5 (human) disulfide isomerase inhibition; ERp5 insulin aggregation, absorbance 650 nm, 90 min; inhibition, % at 9.99 µM; hit rate 0.05% among 350,000;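 active = mean replicate inhibition above about 25%, with every replicate also reaching it, limit read from the data, passing the limit was not always enough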
Target sequence (Q15084 whole entry, looked up): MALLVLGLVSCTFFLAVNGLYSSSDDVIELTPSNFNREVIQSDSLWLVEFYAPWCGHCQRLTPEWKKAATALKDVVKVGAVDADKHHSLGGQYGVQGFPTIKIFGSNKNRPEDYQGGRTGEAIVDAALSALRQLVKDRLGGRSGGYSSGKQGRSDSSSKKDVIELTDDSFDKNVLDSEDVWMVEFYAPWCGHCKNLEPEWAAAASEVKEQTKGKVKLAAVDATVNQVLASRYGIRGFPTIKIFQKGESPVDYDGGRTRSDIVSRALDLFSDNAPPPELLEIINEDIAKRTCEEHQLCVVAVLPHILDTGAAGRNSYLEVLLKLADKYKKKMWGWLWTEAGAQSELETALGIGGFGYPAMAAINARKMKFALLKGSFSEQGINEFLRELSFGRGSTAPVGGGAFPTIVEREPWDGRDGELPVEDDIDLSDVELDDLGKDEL
* = called active by the depositor; ! = a repeat was not active; [ ] = dose if it differs, or a comment.

Results for Cc1csc(-c2nc3ccccc3n2C(C)c2nc3ccccc3[nH]2)c1 (stereo unspecified) ?
rRNA inh HTS: -30.4*; Env fusion inh: -19.0; FN deposit inh: 5.6; ERp5 inh: -0.4

How did Cn1cnc(CCNC(=O)C[C@H]2CC[C@@H]3[C@H](COC[C@H](O)CN3C(=O)Nc3ccccc3)O2)c1 do in these assays?
rRNA inh HTS: 3.4; FN deposit inh: -11.2; ERp5 inh: 0.4

How did Cc1ccc(S(=O)(=O)c2ccc([N+](=O)[O-])o2)cc1 do in these assays?
rRNA inh HTS: -21.7; Env fusion inh: -198.2; FN deposit inh: 48.6*; PvdQ acylase: -5.4; PDI turbidity: -1.9; ERp5 inh: 20.5

What do the screens show for `CCOC(=O)CSc1nnc(-c2cc(OC)c(OC)c(OC)c2)o1`?
rRNA inh HTS: 0.5; Env fusion inh: -20.2; FN deposit inh: 20.6; PvdQ acylase: -5.1; PDI turbidity: 2.4; ERp5 inh: -7.0

What do the screens show for `O=C(N/N=C/c1cccc(O)c1)NC1CCCCC1`?
rRNA inh HTS: -25.4*; Env fusion inh: 4.2; FN deposit inh: -4.3; PvdQ acylase: 5.7; PDI turbidity: 2.9; ERp5 inh: -0.1

What do the screens show for `CN1C(=O)c2cc(NS(=O)(=O)c3ccccc3F)ccc2OC[C@@H]2O[C@H](CC(=O)NC3Cc4ccccc4C3)CC[C@@H]21`?
rRNA inh HTS: -4.9; Env fusion inh: 63.1*[16.7 µM]; FN deposit inh: -7.8; ERp5 inh: -1.1

What do the screens show for `CCCCn1c2c(c(=N)c3c1CCC3)CCC2`?
PvdQ acylase: 0.0; PDI turbidity: -1.4

Results for CCCCCCCCCn1c2c(c(=N)c3c1CCC3)CCC2 ?
PvdQ acylase: -2.0; PDI turbidity: -5.2

Results for CC(C)NC(=O)N(C)C[C@H]1Oc2ccc(NC(=O)Nc3ccccc3)cc2CC(=O)N([C@H](C)CO)C[C@@H]1C ?
rRNA inh HTS: 1.8; ERp5 inh: -1.7

What do the screens show for `CCOC(=O)c1c(NC(=O)CSc2nnnn2C)sc(C)c1-c1ccc(C)cc1`?
Env fusion inh: 81.1*; FN deposit inh: -3.4; PvdQ acylase: 14.8; PDI turbidity: -5.8

How did NC(=O)NOCc1ccccc1 do in these assays?
rRNA inh HTS: 24.5; Env fusion inh: 5.1; FN deposit inh: 9.3; PvdQ acylase: -0.3; PDI turbidity: 8.0; ERp5 inh: -4.4

How did CCOc1ccc(NC(=O)N(CCC(C)C)C2CCN(C(C)=O)CC2)cc1 do in these assays?
Env fusion inh: -25.3; FN deposit inh: 0.0; PvdQ acylase: -5.8; PDI turbidity: 6.3

Results for COC(=O)N(C)C[C@H]1OCc2ccccc2-c2c(n(C)c3ccccc23)C(=O)N([C@@H](C)CO)C[C@@H]1C ?
rRNA inh HTS: 0.4; FN deposit inh: -6.1; ERp5 inh: -4.6

What do the screens show for `O=C(O)c1ccccc1C(=O)N1CCc2c([nH]c3ccccc23)C1C(F)(F)F` (stereo unspecified)?
rRNA inh HTS: -30.3*; Env fusion inh: -2.5; FN deposit inh: -11.1; PDI turbidity: 1.9; ERp5 inh: 1.4

What do the screens show for `CC1CCCN(c2ccc3nc4ccccc4c(=O)n3n2)C1` (stereo unspecified)?
rRNA inh HTS: -18.4*; Env fusion inh: 12.6; FN deposit inh: -4.7; PvdQ acylase: -7.9; PDI turbidity: 3.6; ERp5 inh: 4.6

How did O=C(CNC(=O)C(c1ccccc1)c1ccccc1)N/N=C\c1cccc(O)c1 do in these assays?
rRNA inh HTS: -7.2; Env fusion inh: -20.2; FN deposit inh: 5.0; PvdQ acylase: -14.7; PDI turbidity: 1.8; ERp5 inh: -4.2

What do the screens show for `CN(Cc1cnc2nc(N)nc(N)c2n1)c1ccc(C(=O)NC(CCC(=O)O)C(=O)O)c2ccccc12` (stereo unspecified)?
rRNA inh HTS: 9.8; Env fusion inh: 64.3*; FN deposit inh: 4.4; PvdQ acylase: 14.3; PDI turbidity: -7.7; ERp5 inh: 0.0

How did CCCCCCCCCn1ccc(=N)cc1 do in these assays?
rRNA inh HTS: -46.1; Env fusion inh: 79.2*; FN deposit inh: 3.9; PvdQ acylase: -6.2; PDI turbidity: -4.0; ERp5 inh: -3.0

Results for C[C@H](CO)N1C[C@H](C)[C@H](CN(C)C(=O)Nc2ccc(F)cc2)OCc2ccccc2-c2c(n(C)c3ccccc23)C1=O ?
rRNA inh HTS: 4.1; Env fusion inh: 90.4*![16.7 µM]; FN deposit inh: -5.6; PDI turbidity: 5.5; ERp5 inh: -2.0

What do the screens show for `COc1cc(SC)ccc1C(=O)NC1CCCCC1`?
Env fusion inh: inactive; FN deposit inh: -0.3; PvdQ acylase: -16.4; PDI turbidity: -4.3

Results for CO[C@H]1CN(C)C(=O)c2ccc(NC(C)=O)cc2OC[C@H](C)N(C(=O)C2CCCCC2)C[C@@H]1C ?
rRNA inh HTS: 0.0; FN deposit inh: -11.6; ERp5 inh: 3.0

What do the screens show for `CC(C)C(=O)Nc1ccccc1N1CCN(S(C)(=O)=O)CC1`?
Env fusion inh: 8.4; FN deposit inh: -7.5; PvdQ acylase: -10.5; PDI turbidity: 0.7

What do the screens show for `CN1C(=O)c2cc(NC(=O)c3cccc(F)c3)ccc2OC[C@@H]2O[C@@H](CC(=O)NCc3ccccc3)CC[C@H]21`?
rRNA inh HTS: -4.8; Env fusion inh: 28.2[16.7 µM]; FN deposit inh: -15.0

How did COc1ccc(S(=O)(=O)N(C)C[C@H]2Oc3ccc(NC(=O)C4CCCCC4)cc3CC(=O)N([C@H](C)CO)C[C@@H]2C)cc1 do in these assays?
rRNA inh HTS: -1.4; Env fusion inh: -0.4[16.7 µM]; ERp5 inh: 4.6

How did CCC1(OC(=O)CN(C)C)C(=O)OCc2c1cc1n(c2=O)Cc2cc3c(N)cccc3nc2-1 (stereo unspecified) do in these assays?
PvdQ acylase: -10.2; PDI turbidity: -11.9

How did CCc1n[nH]c(=S)n1/N=C/C(C)=C\c1ccccc1 do in these assays?
rRNA inh HTS: 5.3; Env fusion inh: 56.2*; FN deposit inh: 2.2; PvdQ acylase: -16.9; PDI turbidity: -5.5; ERp5 inh: -2.5

How did CCCNC(=O)Nc1ccc2c(c1)OC[C@@H](C)N(CCC(F)(F)F)C[C@@H](C)[C@@H](OC)CN(C)C2=O do in these assays?
rRNA inh HTS: 0.1; Env fusion inh: 4.6[16.7 µM]; FN deposit inh: -17.3; ERp5 inh: 4.1

Results for O=C(O)CSc1cc(NS(=O)(=O)c2cccc([N+](=O)[O-])c2)c2ccccc2c1O ?
rRNA inh HTS: -34.5*; Env fusion inh: 0.8; FN deposit inh: 9.6; PvdQ acylase: 0.2; PDI turbidity: -3.1; ERp5 inh: -7.5

Screening results: PubChem BioAssay, Broad Institute
